This note sets out measurements from ChEMBL document CHEMBL1156405, “A new biologically active malyngamide from a New Zealand collection of the sea hare Bursatella leachii” (J Nat Prod, 2002).

One series has as its system Bacillus subtilis. Nature of the series: Antimicrobial activity against Bacillus subtilis at 120 ug/disk. It counts as functional. In short, it runs like this: (§1)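 Disk diffusion assay with 120 µg loaded per disk. The read-out was the excess radius of the zone around the disk, in mm.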
Series [1] relates to Trichophyton mentagrophytes. In words: Antimicrobial activity against Trichophyton mentagrophytes at 120 ug/disk. The format is functional. The method, boiled down:
as §1

The test system of a further series is P388. In words: Cytotoxicity against mouse P388 cells. It counts as functional, cell-based.
Series [2] in a line: Cytotoxicity against BSC1 cells assessed as radius zone size at 120 ug/disk. It counts as cell-based. As to conditions: chlorocebus aethiops, bsc-1. In short, it runs like this:
as §1

The next series deals with HL-60. In words: Antiproliferative activity against human HL60 cells after 2 days. The format is functional, cell-based. As to conditions: HL-60, 48 h.
Another series concerns Escherichia coli. Nature of the series: Antimicrobial activity against Escherichia coli at 120 ug/disk. It counts as functional, organism-based.
For a further series, the system named is Candida albicans. In words: Antimicrobial activity against Candida albicans at 120 ug/disk. It counts as functional, organism-based.
Series [3] has as its system Mycobacterium tuberculosis. Nature of the series: Antimicrobial activity against Mycobacterium tuberculosis at 6.25 ug/mL. It counts as functional.

Molecules are shown by their SMILES. pIC50: −log10 of the molar value. Activity calls are given as the source filed them. No cut-off for these calls is given here. Some results are limits rather than exact numbers.

As to `CCCCC[C@@H](C/C=C/CCC(=O)O)OC`, the zone of inhibition at 120 µg/disc in the series with Bacillus subtilis (read-out: IZ) was 2 mm; in series [1] (read-out: IZ), 3 mm. Moreover, the pIC50 in the series with P388 was < 4.00. Besides, the Activity in series [2] is listed as > 4.5 mm.
For the compound `CCCCC[C@@H](C/C=C/CCC(=O)NC/C(=C/Cl)[C@H]1C(=O)C(C)(C)C(=O)[C@@H](C)[C@@]1(C)O)OC` [MALYNGAMIDE S], the pIC50 was 5.22 in the series on HL-60 and 4.54 in the series on P388. Also, the outcome (in the series on Bacillus subtilis; in the series with Escherichia coli; in series [1]; in the series with Candida albicans) was inactive. Moreover, the Activity in series [2] is > 4.5 mm. The same compound had an inhibition at 6.25 µg/mL in series [3] of 0%.

Broadly, the pIC50 is −log10 of the IC50, conventionally taken in molar units. High values mean a low IC50, low ones a high IC50. Broadly, the inhibition is the relative decrease from the control value, in per cent. Read a high inhibition as a response far below the control.
